Screening data: PubChem BioAssay, The Scripps Research Institute Molecular Screening Center
GPR7 antagonist = human neuropeptides B/W receptor 1 antagonism. P48145. GPR7-expressing cells, fluorescence antagonist assay. inhibition, % at 4.4 µM. 1.1% of 290,000 active. AID 1861; in the data active = inhibition above about 16%, passing the limit was not always enough;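 also: cells stimulated with the agonist NPW; 0% = agonist with vehicle and 100% = vehicle without agonist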
zfTRPN1 agonist = agonists of zebrafish TRPN1 channel; HEK293 zebrafish TRPN1-YFP, Fluo-8 calcium fluorescence; 100% = response to 87 µM carbachol; activation, % at 3 µM; 0.18% of 220,000 active; AID 1424;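 active = activation above its plate's cutoff, the mean activation of test wells on that plate plus 3 SD, cut at about 19% in these data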;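 also: 0% = DMSO alone and 100% = 87 µM carbachol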
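System: zebrafish TRPN1-YFP in HEK293 cells / Dosing: 3 µM single point / Timing: dye loading 1 h at 37 °C, then 30 min room temperature / Signal: Fluo-8 calcium fluorescence, excitation 470-495 nm, emission 515-575 nm / Read-out basis: percent activation from peak over basal fluorescence ratio, control-normalized / Control set: high carbachol 87 µM, low DMSO alone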
CHO parental Ca = signal in parental CHO cells, OX1R antagonist counter-screen. inhibition, % at 5.6 µM. AID 463079. parental CHO-K1, ATP-induced calcium, Fluo-8 fluorescence. 0.63% of 330,000 active;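 active = inhibition above that plate's mean sample inhibition plus 3 SD, cut at about 26% in these data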;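 also: 0% = ATP-challenged DMSO wells and 100% = DMSO wells without ATP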
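Measured by: calcium-sensitive Fluo-8 fluorescence / Test system: CHO parental line / Controls: ATP-challenged DMSO wells low, unchallenged DMSO wells high / Measure: % inhibition / Compound: single nominal dose of 5.6 µM per compound / Replicates: single well per compound, no replicates / Reagent: ATP as calcium-mobilizing challenge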
OX1R antag-1 = OX1R (human) antagonism. AID 485270. inhibition, % at 6.6 µM. O43613. 1.8% of 330,000 active. OX1R-expressing cells, FRET antagonist read-out; in the data active = inhibition mostly above about 38%, no sharp cut-off; inactive = mostly below about 40%;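 also: 0% = agonist challenge alone and 100% = reference antagonist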
Target sequence (O43613 whole entry, looked up): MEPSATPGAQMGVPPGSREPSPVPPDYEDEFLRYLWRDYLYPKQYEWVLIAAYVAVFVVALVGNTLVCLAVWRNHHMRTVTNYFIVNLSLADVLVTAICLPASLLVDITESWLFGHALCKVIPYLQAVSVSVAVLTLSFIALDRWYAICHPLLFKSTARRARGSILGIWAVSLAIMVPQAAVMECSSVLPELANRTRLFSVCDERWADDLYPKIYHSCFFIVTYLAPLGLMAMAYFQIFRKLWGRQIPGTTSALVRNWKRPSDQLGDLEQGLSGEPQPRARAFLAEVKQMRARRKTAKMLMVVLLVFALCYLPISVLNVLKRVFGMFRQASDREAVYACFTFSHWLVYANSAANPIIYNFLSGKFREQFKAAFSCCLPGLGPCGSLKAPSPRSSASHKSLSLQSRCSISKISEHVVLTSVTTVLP
TRPML3 ag = agonists of human TRPML3 channel | Q8TDD5 | HEK293 TRPML3-YFP, Fluo-8 calcium fluorescence; 100% = the carbachol control signal | activation, % at 3 µM | 0.29% of 220,000 active;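 active = activation above its plate's cutoff, the mean activation of the plate's test wells plus 3 SD, cut at about 12% in these data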;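 also: 0% = DMSO only wells and 100% = carbachol wells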
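Material: TRPML3-YFP stable HEK293 cells | Dosing: One concentration, 3 µM nominal, 0.3% DMSO | Timing: 125 s total fluorescence read per well | Technique: Fluo-8 calcium dye fluorescence, ex 470-495, em 515-575 nm | Measure: Percent activation from peak-to-basal fluorescence ratio, scaled between DMSO and carbachol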
OX1R antag-2 = antagonists of human orexin 1 receptor. 0.43% of 330,000 active. CHO/OX1R cells, Fluo-8 calcium fluorescence, orexin A. inhibition, % at 5 µM. O43613;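 active = inhibition above its plate's threshold, mean inhibition of all tested compounds on the plate plus 3 SD, cut at about 37% in these data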;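 also: 0% = orexin A challenge wells and 100% = SB-334867-A antagonist wells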
OX1R HTRF conf = confirmation of human orexin 1 receptor antagonists, HTRF format; AID 492964; 49% of 1,800 active; shares compounds with OX1R antag-1; OX1R-expressing cells, HTRF antagonist assay; inhibition, % at 6.6 µM; in the data active = inhibition above about 55%;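 also: CHO cells expressing OX1R stimulated with orexin A at about EC80; 0% = agonist challenge alone and 100% = reference antagonist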
CHO-K1 HTRF cnt = counter-screen for OX1R antagonists: effect in parental CHO-K1 cells; shares compounds with OX1R antag-1; HTRF counterscreen; inhibition, % at 6.6 µM; 48% of 1,800 active; AID 493232; in the data active = inhibition above about 17%;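 also: 0% = agonist challenge with vehicle and 100% = vehicle alone without agonist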
* hit, by the source's call; . = no result given; + = active, no number. A selection: hits, their analogues and other compounds. The true share with any hit is near 3.2%.

SMILES	GPR7 antagonist	zfTRPN1 agonist	CHO parental Ca	OX1R antag-1	TRPML3 ag	OX1R antag-2	OX1R HTRF conf	CHO-K1 HTRF cnt
Cc1ccccc1NC(=O)CCNS(=O)(=O)c1cccc2nsnc12	-14	.	-3	78*	.	-14	25	38*
O=C(O)/C=C/C(=O)Nc1ccc2c(c1)C(=O)c1ccccc1C2=O	-13	-1	-5	83*	0	-3	41	50*
CCC(=O)Nc1ccccc1Nc1cc(C#N)c(C#N)cc1[N+](=O)[O-]	.	.	-20	+	.	-17	59*	72*
COc1ccc(NC2=C(NC(C)=O)C(=O)c3ccccc3C2=O)cc1	-6	.	-11	97*	.	-15	78*	96*
CC(Sc1nnc2c(n1)[nH]c1ccccc12)C(=O)NC1CCCCC1 (stereo unspecified)	-4	.	-7	26	.	-22	.	.
CCN1C(=NCc2ccc(OC)cc2)N[C@@H](c2ccccc2)[C@H](C(=O)OC)[C@H]1C	.	.	-2	10	.	7	.	.
CCOC(=O)CC1ON(C)C(=O)N1c1ccc([N+](=O)[O-])cc1 (stereo unspecified)	4	-1	-3	101*	0	-11	26	17
CSc1ccc(CN(C)C(=O)C23CC4CC(CC(Cl)(C4)C2)C3)cc1	11	.	-29	19	.	-18	.	.
CC1CCN(CCCNC(=O)CN2C(=O)CSc3ccc(S(=O)(=O)N4CCOCC4)cc32)CC1	-7	.	1	9	.	7	.	.
CN(C)S(=O)(=O)c1ccc2c(c1)C(=O)c1cc(S(=O)(=O)N(C)C)ccc1CC2	.	.	-9	4	.	-6	.	.
NS(=O)(=O)c1ccc(CNC(=O)c2cc(-c3ccccn3)nc3ccc(Cl)cc23)cc1	-11	2	-8	84*	1	4	59*	5
O=C1c2ccccc2C(=O)N1CC(O)Cn1nnc2ccccc21 (stereo unspecified)	-6	1	3	8	-1	-13	.	.
Cc1cccn2c(=O)c3cc(C#N)c(=N)n(CCCN4CCOCC4)c3nc12	-12	0	-16	144*	0	-67	40	64*
COc1ccc(C=C2C(=O)OC(C)(C)OC2=O)cc1OC	-1	-2	-13	9	0	-15	.	.
CC(C(=O)Nc1ccc(OCc2ccccc2)cc1)N1CCCC1 (stereo unspecified)	-1	2	-6	-6	0	-1	.	.
CC(=O)Nc1cccc(Oc2ncnc3scc(-c4ccc(C(C)C)cc4)c23)c1	-4	0	2	10	-1	20	.	.
N=c1ccn2c(n1)O[C@H]1[C@@H](CO)[C@H](O)O[C@H]12	.	.	-2	13	.	-16	.	.
CCOC(=O)c1oc2cccc(OC(C)=O)c2c1C	-11	-1	1	47	0	2	.	.
COCCCn1cnc2oc3nc4ccccc4nc3c2c1=O	2	0	-4	85*	-1	-3	67*	107*
CS(=O)(=O)c1cccc(C(=O)Nc2cccc(-c3nc4ccccc4[nH]3)c2)c1	0	.	-1	13	.	-6	.	.
CCCC(=O)OCCNc1cc(SCCC(=O)OC)c2nonc2c1[N+](=O)[O-]	-3	1	-20	120*	0	-10	64*	79*
O=C(O)c1ccc(NC2=C(N3CCOCC3)C(=O)c3ccccc3C2=O)cc1	-2	1	20	20	1	7	.	.
O=C(NCC1CCCO1)c1ccc(Br)s1 (stereo unspecified)	-3	.	-2	15	.	-13	.	.
CCN1C(=O)[C@@H]2[C@@H](c3ccc(-c4ccc(F)cc4)c(OC)c3)N3CCCC[C@@]3(C(=O)OC)[C@@H]2C1=O	.	.	-41	82*	.	-6	42	-3
CC(=O)Nc1ccc2c(c1)c1ccccc1n2C(C)=O	5	-1	-12	78*	0	0	71*	14
SMILES	GPR7 antagonist	zfTRPN1 agonist	CHO parental Ca	OX1R antag-1	TRPML3 ag	OX1R antag-2	OX1R HTRF conf	CHO-K1 HTRF cnt
O=[N+]([O-])c1c(NCCO)cc(N2CCC3(CC2)OCCO3)c2nonc12	9	0	0	170*	1	4	46	82*
CC(=O)N(C1=C(N2CCOCC2)C(=O)c2ccccc2C1=O)c1ccc(C(=O)O)cc1	-7	0	-10	125*	0	-9	98*	86*
CCOc1ccccc1NC(=O)COc1cccnc1[N+](=O)[O-]	.	.	-26	14	.	-12	.	.
Oc1nc(Nc2ccc(F)cc2)sc1/C=C1\C=Nc2ccccc21	6	-3	2	93*	-1	23	23	-1
CCc1cccc(NC(=O)COC(=O)c2cc([N+](=O)[O-])ccc2N2CCOCC2)c1	.	.	-17	31	.	-19	.	.
CCOC(=O)c1c(C)oc2c1C(=O)c1ccccc1C2=O	-12	2	-7	85*	2	-20	82*	47*
O=C(c1ccc([N+](=O)[O-])o1)N1CCOCC1	0	2	-8	76	1	-25	.	.
CCn1c2ccccc2c2cc(NC(=O)COc3ccccc3OC)ccc21	5	0	-16	101*	0	27	79*	21*
CCOC(=O)C1=C(O)C(=O)N(c2ccc(S(N)(=O)=O)cc2)C1c1ccc([N+](=O)[O-])cc1 (stereo unspecified)	-7	-1	-2	28	0	8	.	.
O=C(O)c1ccc2nc3c(nc2c1)-c1ccccc1C3=O	-6	1	-9	+	1	10	64*	84*
Cn1ccnc1Sc1ccc(C(N)=O)cc1[N+](=O)[O-]	-3	1	5	94*	0	4	38	32*
Nc1nonc1C(=O)NCCNCc1cc(Br)ccc1OCc1ccc(F)cc1	16	0	20	10	2	3	.	.
CC(=O)c1ccc(N2CCN(CC(O)COC(c3ccccc3)c3ccccc3C)CC2)cc1 (stereo unspecified)	15	.	-19	10	.	-14	.	.
COc1ccc(-n2c(C)cc(/C=N/Nc3nnc(C)n3N)c2C)cc1	-12	1	-16	108*	0	-13	22	14
Cc1ccc(NC(=O)c2oc3ccccc3c2C)nc1	-9	.	-12	84*	.	14	79*	3
O=C(Cn1nnc(-c2ccc(F)cc2)n1)Nc1cccc(S(=O)(=O)N2CCCC2)c1	.	.	1	8	.	1	.	.
N/C(=N\OC(=O)c1ccc(Cl)c([N+](=O)[O-])c1)c1ccccn1	-5	1	11	114*	0	3	51	58*
CCCNC(=O)/C(C#N)=C1\N=C(NC(=O)c2cccs2)c2ccccc21	-4	.	-2	16	.	3	.	.
